# Assay results: ChEMBL document CHEMBL1140904, “Synthesis and analysis of novel glycerolipids for the treatment of metabolic syndrome” (J Med Chem, 2009)
# What was measured:
# Rattus norvegicus [1] = assay: Effect on fatty acid composition in Wistar rat assessed as change in liver MUFA level at 85 uM, po after 6 days; type: functional
# Outline: (§1)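 Male Wistar rats were gavaged once daily for 6 days with compound in 0.5% CMC at 85 or 250 µmol TTA-equivalent per animal. Controls received palmitic acid. Liver was homogenized in 0.25 M sucrose/10 mM HEPES pH 7.4/1 mM EDTA at 0-4 °C. Lipids were extracted with chloroform:methanol 2:1 and spiked with 21:0 internal standard. Fatty acids were BF3-methanol transesterified and quantified as wt%. Values are mean ± SD, n=5.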
# Rattus norvegicus [2] = assay: Effect on fatty acid composition in Wistar rat assessed as change in liver saturated fatty acid level at 250 uM, po after 6 days; type: functional; outline: as §1
# Rattus norvegicus [3] = assay: Induction of PPAR-alpha-regulated HMG-CoA synthase activity in po dosed Wistar rat after 6 days; type: functional, organism-based
# Outline: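 Wistar rats were gavaged daily for 6 days at 85 or 250 µmol TTA-equivalent in 0.5% CMC, with palmitic acid controls. HMG-CoA synthase activity was assayed in the liver postnuclear fraction by the Clinkenbeard method. Mean ± SD, 5 rats/group.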
# Rattus norvegicus [4] = assay: Plasma concentration in Wistar rat at 85 uM, po after 6 days; type: ADME, organism-based; conditions: in vivo, 144 h
# Liver [5] = assay: Drug level in Wistar rat liver at 250 uM, po after 6 days; type: ADME, organism-based; conditions: in vivo, 144 h; outline: as §1
# Rattus norvegicus [6] = assay: Effect on fatty acid composition in Wistar rat assessed as change in plasma saturated fatty acid level at 85 uM, po after 6 days; type: functional
# Rattus norvegicus [7] = assay: Effect on fatty acid composition in Wistar rat assessed as change in liver PUFA level at 85 uM, po after 6 days; type: functional; outline: as §1
# Rattus norvegicus [8] = assay: Effect on fatty acid composition in Wistar rat assessed as change in plasma MUFA level at 85 uM, po after 6 days; type: functional
# Rattus norvegicus [9] = assay: Induction of PPAR-alpha-regulated CPT2 activity in po dosed Wistar rat after 6 days; type: functional, organism-based
# Outline: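 Wistar rats were dosed orally for 6 days (85 or 250 µmol TTA-equivalent in 0.5% CMC; palmitic acid controls). CPT-II activity was measured in the liver mitochondrial fraction, prepared from sucrose/HEPES pH 7.4/EDTA homogenate at 0-4 °C. Means ± SD from 5 rats per group.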
# Rattus norvegicus [10] = assay: Decrease in plasma cholesterol level in po dosed Wistar rat after 6 days; type: functional, organism-based
# Outline: (§2)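 Male Wistar rats (170-210 g), housed in pairs with chow and water, were gavaged once daily for 6 days with test lipid in 0.5% (w/v) carboxymethylcellulose at 85 or 250 µmol TTA-equivalent per animal. Controls received palmitic acid in CMC. Plasma triacylglycerol and cholesterol were measured with an enzymatic kit, and liver levels were also determined. Values are mean ± SD, n=5 rats.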
# Rattus norvegicus [11] = assay: Induction of PPAR-alpha-regulated fatty acyl-CoA oxidase activity in po dosed Wistar rat after 6 days; type: functional, organism-based
# Outline: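 Rats were dosed by gastric intubation for 6 days at 85 or 250 µmol TTA-equivalent in 0.5% CMC, with palmitic acid controls. Fatty acyl-CoA oxidase was measured in the liver postnuclear fraction by a coupled assay, following H2O2 production as the rise in dichlorofluorescein absorbance with palmitoyl-CoA. Mean ± SD, n=5.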
# Rattus norvegicus [12] = assay: Effect on fatty acid composition in Wistar rat assessed as change in plasma LCPUFA, n-6 level at 250 uM, po after 6 days; type: functional
# Rattus norvegicus [13] = assay: Effect on fatty acid composition in Wistar rat assessed as change in liver MUFA level at 250 uM, po after 6 days; type: functional; outline: as §1
# Rattus norvegicus [14] = assay: Effect on fatty acid composition in Wistar rat assessed as change in plasma LCn-6/18:2 level at 85 uM, po after 6 days; type: functional
# Rattus norvegicus [15] = assay: Plasma concentration in Wistar rat at 250 uM, po after 6 days; type: ADME, organism-based; conditions: in vivo, 144 h
# Rattus norvegicus [16] = assay: Effect on fatty acid composition in Wistar rat assessed as change in plasma LCn-6/18:2 level at 250 uM, po after 6 days; type: functional
# Rattus norvegicus [17] = assay: Effect on fatty acid composition in Wistar rat assessed as change in liver PUFA level at 250 uM, po after 6 days; type: functional; outline: as §1
# Rattus norvegicus [18] = assay: Effect on fatty acid composition in Wistar rat assessed as change in liver 18;2, n-6 level at 85 uM, po after 6 days; type: functional; outline: as §1
# Rattus norvegicus [19] = assay: Effect on fatty acid composition in Wistar rat assessed as change in liver LCPUFA, n-6 level at 250 uM, po after 6 days; type: functional; outline: as §1
# Rattus norvegicus [20] = assay: Decrease in plasma triacylglycerol level in po dosed Wistar rat after 6 days; type: functional, organism-based; outline: as §2
# Rattus norvegicus [21] = assay: Effect on fatty acid composition in Wistar rat assessed as change in liver LCPUFA, n-6 level at 85 uM, po after 6 days; type: functional; outline: as §1
# Rattus norvegicus [22] = assay: Effect on fatty acid composition in Wistar rat assessed as change in plasma MUFA level at 250 uM, po after 6 days; type: functional
# Rattus norvegicus [23] = assay: Effect on fatty acid composition in Wistar rat assessed as change in liver LCn-6/18:2 level at 85 uM, po after 6 days; type: functional; outline: as §1
# Rattus norvegicus [24] = assay: Effect on fatty acid composition in Wistar rat assessed as change in plasma 18;2, n-6 level at 85 uM, po after 6 days; type: functional
# Rattus norvegicus [25] = assay: Increase in [1-14C]palmitoyl-CoA oxidation in po dosed Wistar rat liver homogenate after 6 days; type: functional, organism-based
# Outline: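 Rats were dosed by gastric intubation for 6 days with 85 or 250 µmol TTA-equivalent in 0.5% CMC, with palmitic acid controls. Liver was homogenized in 0.25 M sucrose, 10 mM HEPES pH 7.4, 1 mM EDTA at 0-4 °C. Palmitoyl-CoA oxidation was read as acid-soluble products from [1-14C]-palmitoyl-CoA in the postnuclear fraction. Mean ± SD, n=5.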
# Rattus norvegicus [26] = assay: Effect on fatty acid composition in Wistar rat assessed as change in liver LCn-6/18:2 level at 250 uM, po after 6 days; type: functional; outline: as §1
# Rattus norvegicus [27] = assay: Effect on fatty acid composition in Wistar rat assessed as change in liver saturated fatty acid level at 85 uM, po after 6 days; type: functional; outline: as §1
# Liver [28] = assay: Drug level in Wistar rat liver at 85 uM, po after 6 days; type: ADME, organism-based; conditions: in vivo, 144 h; outline: as §1
# Rattus norvegicus [29] = assay: Effect on fatty acid composition in Wistar rat assessed as change in plasma PUFA level at 250 uM, po after 6 days; type: functional
# Rattus norvegicus [30] = assay: Effect on fatty acid composition in Wistar rat assessed as change in plasma saturated fatty acid level at 250 uM, po after 6 days; type: functional
# Rattus norvegicus [31] = assay: Effect on fatty acid composition in Wistar rat assessed as change in liver 18;2, n-6 level at 250 uM, po after 6 days; type: functional; outline: as §1
# Rattus norvegicus [32] = assay: Effect on fatty acid composition in Wistar rat assessed as change in plasma PUFA level at 85 uM, po after 6 days; type: functional
# Rattus norvegicus [33] = assay: Effect on fatty acid composition in Wistar rat assessed as change in plasma 18;2, n-6 level at 250 uM, po after 6 days; type: functional
# Rattus norvegicus [34] = assay: Effect on fatty acid composition in Wistar rat assessed as change in plasma LCPUFA, n-6 level at 85 uM, po after 6 days; type: functional
compound,measurement,setting,value
CCCCCCCCCCCCCCSCC(=O)O [TETRADECYLTHIOACETIC ACID],Activity,Rattus norvegicus [1],17.35%
same,Activity,Rattus norvegicus [2],38.71%
same,Activity,Rattus norvegicus [3],Dose-dependent effect
same,Drug uptake,Rattus norvegicus [4],0.32%
same,Drug uptake,Liver [5],2.03%
same,Activity,Rattus norvegicus [6],36.02%
same,Activity,Rattus norvegicus [7],5.44%
same,Activity,Rattus norvegicus [8],23.49%
same,Activity,Rattus norvegicus [9],Dose-dependent effect
same,Activity,Rattus norvegicus [10],Dose-dependent effect
same,Activity,Rattus norvegicus [11],Dose-dependent effect
same,Activity,Rattus norvegicus [12],20.82%
same,Activity,Rattus norvegicus [13],16.86%
same,Activity,Rattus norvegicus [14],1.03%
same,Drug uptake,Rattus norvegicus [15],1.6%
same,Activity,Rattus norvegicus [16],1.06%
same,Activity,Rattus norvegicus [17],4.94%
same,Activity,Rattus norvegicus [18],11.15%
same,Activity,Rattus norvegicus [19],27.66%
same,Activity,Rattus norvegicus [20],Dose-dependent effect
same,Activity,Rattus norvegicus [21],25.7%
same,Activity,Rattus norvegicus [22],21.32%
same,Activity,Rattus norvegicus [23],2.34%
same,Activity,Rattus norvegicus [24],18.46%
same,Activity,Rattus norvegicus [25],Dose-dependent effect
same,Activity,Rattus norvegicus [26],2.56 dimensionless ratio
same,Activity,Rattus norvegicus [27],39.67%
same,Drug uptake,Liver [28],0.36%
same,Activity,Rattus norvegicus [29],2.24%
same,Activity,Rattus norvegicus [30],35%
same,Activity,Rattus norvegicus [31],11.02%
same,Activity,Rattus norvegicus [32],2.47%
same,Activity,Rattus norvegicus [33],19.68%
same,Activity,Rattus norvegicus [34],18.75%
